Assay outcomes from PubChem BioAssay.
GPR7 antag = human neuropeptides B/W receptor 1 antagonism; GPR7-expressing cells, fluorescence antagonist assay; inhibition, % at 4.4 µM; AID 1861; 290,000 tested, 1.1% active; in the data active = inhibition above about 16%, passing the limit was not always enough;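 also: cells stimulated with the agonist NPW; 0% = agonist with vehicle and 100% = vehicle without agonist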
Target sequence (P48145 whole entry, looked up): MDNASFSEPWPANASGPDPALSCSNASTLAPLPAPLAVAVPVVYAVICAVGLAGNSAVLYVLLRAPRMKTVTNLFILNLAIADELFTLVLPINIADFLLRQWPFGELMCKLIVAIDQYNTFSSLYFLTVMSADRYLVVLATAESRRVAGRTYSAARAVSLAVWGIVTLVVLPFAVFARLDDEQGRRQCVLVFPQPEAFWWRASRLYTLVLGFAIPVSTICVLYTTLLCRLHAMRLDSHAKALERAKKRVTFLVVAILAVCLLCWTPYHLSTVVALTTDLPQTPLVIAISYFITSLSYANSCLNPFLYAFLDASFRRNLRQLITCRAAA
OX1R antag-1 = blocks the human orexin 1 receptor; O43613; OX1R-expressing cells, FRET antagonist read-out; 330,000 tested, 1.8% active; inhibition, % at 6.6 µM; in the data active = inhibition mostly above about 38%, no sharp cut-off; inactive = mostly below about 40%;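 also: 0% = agonist challenge alone and 100% = reference antagonist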
TAAR1 agonist = agonists of human TAAR1 | activation, % at 3 µM | Q96RJ0 | CHO RD-HGA16 TAAR1, Fluo-8 calcium fluorescence; vehicle wells 0%, saturating PEA agonist 100% | 360,000 tested, 0.99% active;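 active = activation above the mean activation of all test compounds in the run plus 3 SD, cut at about 38% in these data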
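Assay system: CHO-derived RD-HGA16 cells with stable Gα16 and human TAAR1; timing: 17-24 h seeding, 75 min 37 °C dye, 30 min RT; read-out: % activation from peak over basal fluorescence ratio, DMSO-to-PEA scaled; measured by: kinetic Fluo-8 calcium fluorescence; benchmarks: low control DMSO, high control PEA (EC100); doses: 3 µM single concentration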
TAAR1 antag = antagonists of human TAAR1; inhibition, % at 3 µM; 360,000 tested, 1.5% active; CHO RD-HGA16 TAAR1, Fluo-8 calcium fluorescence, antagonist; AID 624466;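 active = inhibition above a per-plate cutoff, the mean inhibition of test compounds on that plate plus 3 SD, cut at about 49% in these data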;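 also: 0% = DMSO plus EC80 beta-PEA response and 100% = DMSO alone without agonist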
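Test system – hTAAR1-expressing CHO RD-HGA16 cells, Gα16-coupled · Reagent – β-PEA at EC80 concentration, post-compound challenge · Compound dosing – 3 µM, single point · Timing – 140 s kinetic read after compound, 140 s after agonist · Detection – Fluo-8 intracellular calcium dye fluorescence, real-time kinetic reads · Control set – DMSO and EC80 PEA controls · Repeats – n of 1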
OX1R antag-2 = human HCRTR1 antagonism. O43613. CHO/OX1R cells, Fluo-8 calcium fluorescence, orexin A. inhibition, % at 5 µM. 330,000 tested, 0.43% active. AID 434989;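 active = inhibition above its plate's threshold, mean inhibition of all tested compounds on the plate plus 3 SD, cut at about 37% in these data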;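 also: 0% = orexin A challenge wells and 100% = SB-334867-A antagonist wells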
CHO parental Ca = counter-screen for OX1R antagonists: effect in parental CHO cells | parental CHO-K1, ATP-induced calcium, Fluo-8 fluorescence | inhibition, % at 5.6 µM | 330,000 tested, 0.63% active;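 active = inhibition above that plate's mean sample inhibition plus 3 SD, cut at about 26% in these data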;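 also: 0% = ATP-challenged DMSO wells and 100% = DMSO wells without ATP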
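Material – parental CHO cells · Reagent – ATP stimulus · Compound – single nominal dose of 5.6 µM per compound · Detection – Fluo-8 fluorescence · Read-out basis – percent inhibition of calcium signal · Controls – ATP-challenged DMSO wells low, unchallenged DMSO wells high · Repeats – no replicates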
TAAR1 ag conf = human TAAR1 agonism, confirmed; shares compounds with TAAR1 agonist; CHO RD-HGA16 TAAR1, Fluo-8 calcium fluorescence; scaled: DMSO 0%, maximal phenethylamine 100%; activation, % at 3 µM; 2,400 tested, 82% active; AID 651783;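 active = activation above a cutoff set at the run's mean compound activation plus 3 SD, cut at about 39% in these data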
Ga16 ag counter = nonselective agonism, TAAR1 counter-screen; shares compounds with TAAR1 agonist; CHO-Ga16 parental, Fluo-8 calcium fluorescence; normalized to maximal ATP response, DMSO zero; activation, % at 3 µM; 2,400 tested, 50% active;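 active = activation above the run cutoff, the mean activation over all tested wells plus 3 SD, cut at about 12% in these data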;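 also: 0% = DMSO wells and 100% = maximal ATP response on the peak over basal ratio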
TAAR1 desensitize = TAAR1 response desensitization, agonist counter-screen; inhibition, % at 3 µM; 2,400 tested, 46% active; shares compounds with TAAR1 agonist; CHO RD-HGA16 hTAAR1, Fluo-8 calcium, beta-PEA response inhibition; AID 651951;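 active = inhibition above the run cutoff, the mean inhibition of all test compounds plus 3 SD, cut at about 49% in these data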;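 also: beta-PEA stimulus applied at its EC80; loss of beta-PEA calcium signal after compound pretreatment read as receptor desensitization; 0% = DMSO with beta-PEA at EC80 and 100% = DMSO alone without agonist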
Ga16 antag count = nonselective Ga16 antagonism, counter-screen. inhibition, % at 3 µM. shares compounds with TAAR1 agonist. AID 651952. 2,400 tested, 39% active. CHO-Ga16 ATP-induced calcium, Fluo-8 fluorescence;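 active = inhibition above the plate's mean compound inhibition plus 3 SD, computed per plate, cut at about 22% in these data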;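 also: 0% = EC80 ATP with DMSO and 100% = DMSO wells without ATP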
Numbers without * were called inactive; · = no result given. Hits are enriched below; roughly 4.6% of the tested compounds scored in any of these assays.

SMILES	GPR7 antag	OX1R antag-1	TAAR1 agonist	TAAR1 antag	OX1R antag-2	CHO parental Ca	TAAR1 ag conf	Ga16 ag counter	TAAR1 desensitize	Ga16 antag count
CC(=O)Nc1ccc(NC(=O)c2ccc(-c3c(C)noc3C)c3ccoc23)cc1	·	·	6	-7	·	·	·	·	·	·
Cc1cccc(C(=O)NC(NCCc2ccccc2)C(Cl)(Cl)Cl)c1 (centres undefined)	-19	29	80*	61*	-19	-27	69*	-1	48	4
O=C(Nc1ccc(N2CCOCC2)cc1)Nc1ccc(Cl)c(Cl)c1	-7	19	65*	90*	45*	51*	40*	30*	89*	62*
Cc1cc(/C=C2\SC(=O)NC2=O)c(C)n1-c1ccc(N(C)C)cc1	-15	24	-3	17	-15	-7	·	·	·	·
CNC(=O)C[C@H]1C(=O)N(CCc2ccccc2)C[C@@H]1c1ccc(OC)cc1	·	·	42*	5	·	·	76*	-1	16	4
O=C(CSc1cccc[n+]1[O-])Nc1ccc(Cl)cc1F	·	-1	2	-15	-24	4	·	·	·	·
CCOC(=O)[C@]12CCC=C1N(CCC1=CCCCC1)C(=O)[C@H](CC(=O)NCc1cccc3ccccc13)C2	·	·	9	-14	·	·	·	·	·	·
Cc1ccccc1C(=O)NNC(=S)NC(=O)c1ccccc1	2	-1	123*	55*	24	-2	135*	112*	100*	78*
O=C1NCCN(Cc2ccc(Cl)c(F)c2)C1CC(=O)N1CCc2ccccc2C1 (centres undefined)	-5	0	60*	11	-16	-14	92*	1	46	5
CCn1ncc([N+](=O)[O-])c1C(=O)N1CCc2ccccc2C1	-4	8	42*	-10	-8	12	30	0	-1	1
COC(=O)C1=C(C)N(C)C(=NCc2ccccc2C(F)(F)F)NC1c1ccc(Cl)cc1 (centres undefined)	·	·	15	15	·	·	·	·	·	·
Cc1cccc(CCN2C(Nc3ccccc3)=NC[C@@H]2CC(C)C)c1	·	27	127*	107*	49*	31	111*	87*	102*	80*
O=C(COC(=O)c1cc(=O)[nH]c2ccccc12)c1ccc(Br)cc1	-10	-1	-3	-29	-15	-15	·	·	·	·
CN(CCc1ccccn1)C1CC(=O)N(c2ccc(Cl)cc2)C1=O (centres undefined)	-3	17	68*	7	-33	-25	17	0	-3	1
OCCNCc1cc(Br)ccc1OCc1ccc(Cl)cc1Cl	21	·	56*	-7	·	·	79*	49*	51*	41*
COc1ccccc1NC(=O)Nc1nc(CC(=O)NC2CCCC2)cs1	·	17	7	-6	-28	-11	·	·	·	·
CC(=O)N1CCN(C(=S)c2ccc([N+](=O)[O-])cc2)CC1	-17	76	4	1	-9	1	·	·	·	·
CCCCN(C(=O)NC(=O)Nc1cccc(C)c1C)S(C)(=O)=O	17	8	70*	25	4	5	58*	19*	18	10
CN(C)C1=NC[C@H](Cc2ccccc2)N1CCCC1CCCC1	·	16	45*	-15	-15	3	22	7	20	14
COc1ccc(S(=O)(=O)Cc2ccc(C(=O)N3CCN(c4cc(C)ccc4C)CC3)o2)cc1	12	14	-1	20	-33	-30	·	·	·	·
Clc1ccc(CSc2ncnc3c2ncn3C2CCCCO2)cc1 (centres undefined)	·	·	64*	37	·	·	15	11	10	14
